# Assay results from PMC4987221 (Bioorganic & medicinal chemistry letters, 2016).
# Experiments:
# hM4 = molecular target: T1, hM4 (Homo sapiens, UniProt P08173); type: cell-based
# T1 sequence (P08173 1-479): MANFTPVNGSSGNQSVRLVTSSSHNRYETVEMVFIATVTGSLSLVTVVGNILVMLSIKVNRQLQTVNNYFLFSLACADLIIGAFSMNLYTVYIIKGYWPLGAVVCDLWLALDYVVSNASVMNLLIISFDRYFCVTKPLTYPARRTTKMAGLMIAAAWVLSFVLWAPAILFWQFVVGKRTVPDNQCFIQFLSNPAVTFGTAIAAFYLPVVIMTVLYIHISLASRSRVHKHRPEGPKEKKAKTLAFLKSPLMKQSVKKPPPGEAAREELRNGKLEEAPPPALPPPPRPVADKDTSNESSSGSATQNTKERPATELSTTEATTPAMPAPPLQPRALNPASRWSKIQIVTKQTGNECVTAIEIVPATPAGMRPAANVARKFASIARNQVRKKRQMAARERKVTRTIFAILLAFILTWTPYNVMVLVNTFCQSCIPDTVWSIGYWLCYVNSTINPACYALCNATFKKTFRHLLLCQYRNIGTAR
# Method in brief: (§1)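 Functional calcium mobilization in CHO cells expressing M4 with the Gqi5 chimeric G protein (human M4 for line 2, rat M4 for line 3). The test compound was added with a fixed EC20 acetylcholine concentration, and efficacy was expressed as % of the maximal acetylcholine response. For the screening hit, DMSO stock from the screening source plates was used. Values are means of three independent experiments, each run in triplicate.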
# rM4 = molecular target: T2, rM4 (Rattus norvegicus, UniProt P08485); type: cell-based; details: unit not given
# T2 sequence (P08485 1-478): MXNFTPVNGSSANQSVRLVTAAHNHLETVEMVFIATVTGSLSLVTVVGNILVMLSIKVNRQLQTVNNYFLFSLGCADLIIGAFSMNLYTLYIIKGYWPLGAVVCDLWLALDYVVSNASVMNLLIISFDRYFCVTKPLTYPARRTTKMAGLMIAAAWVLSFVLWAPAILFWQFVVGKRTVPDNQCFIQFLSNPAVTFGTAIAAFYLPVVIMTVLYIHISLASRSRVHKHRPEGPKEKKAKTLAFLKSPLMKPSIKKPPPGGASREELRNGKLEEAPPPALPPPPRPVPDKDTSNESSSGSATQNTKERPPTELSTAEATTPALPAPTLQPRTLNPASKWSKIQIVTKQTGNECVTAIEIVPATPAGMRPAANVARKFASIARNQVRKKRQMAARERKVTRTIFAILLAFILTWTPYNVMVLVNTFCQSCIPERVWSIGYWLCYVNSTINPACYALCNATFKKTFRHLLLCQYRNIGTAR
# Method in brief: as §1
# human M1 = molecular target: T3, human M1 (Homo sapiens, UniProt P11229); assay: Built-in HTS counterscreen, human M1; type: cell-based
# T3 sequence (P11229 1-460): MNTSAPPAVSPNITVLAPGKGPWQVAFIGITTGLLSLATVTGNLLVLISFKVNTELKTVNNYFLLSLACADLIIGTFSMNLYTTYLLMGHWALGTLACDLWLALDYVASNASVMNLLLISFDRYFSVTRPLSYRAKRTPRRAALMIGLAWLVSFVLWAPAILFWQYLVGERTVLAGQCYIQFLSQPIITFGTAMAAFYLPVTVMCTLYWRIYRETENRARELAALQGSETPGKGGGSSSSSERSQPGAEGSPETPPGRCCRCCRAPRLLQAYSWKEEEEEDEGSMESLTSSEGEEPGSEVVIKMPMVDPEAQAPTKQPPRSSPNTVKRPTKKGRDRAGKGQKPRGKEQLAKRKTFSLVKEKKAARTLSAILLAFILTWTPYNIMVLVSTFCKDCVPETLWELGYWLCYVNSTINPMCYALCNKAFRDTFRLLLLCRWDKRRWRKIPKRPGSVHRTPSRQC
# human M5 = molecular target: T4, human M5 (Homo sapiens, UniProt P08912); assay: Built-in HTS counterscreen, human M5; type: cell-based
# T4 sequence (P08912 1-532): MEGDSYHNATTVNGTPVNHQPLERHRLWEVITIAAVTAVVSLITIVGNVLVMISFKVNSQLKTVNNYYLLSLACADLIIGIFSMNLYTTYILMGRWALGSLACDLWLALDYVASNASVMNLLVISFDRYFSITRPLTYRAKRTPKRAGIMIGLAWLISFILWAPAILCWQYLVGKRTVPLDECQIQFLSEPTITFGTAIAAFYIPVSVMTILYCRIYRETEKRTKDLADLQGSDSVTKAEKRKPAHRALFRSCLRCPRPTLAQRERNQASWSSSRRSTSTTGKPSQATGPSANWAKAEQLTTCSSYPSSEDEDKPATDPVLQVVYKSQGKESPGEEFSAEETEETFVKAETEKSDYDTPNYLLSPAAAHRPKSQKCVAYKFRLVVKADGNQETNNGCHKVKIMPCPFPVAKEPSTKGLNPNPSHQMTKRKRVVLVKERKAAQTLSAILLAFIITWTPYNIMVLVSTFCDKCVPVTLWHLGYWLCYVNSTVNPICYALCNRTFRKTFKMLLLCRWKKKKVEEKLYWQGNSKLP
# [1] = Hepatic microsomal intrinsic clearance, human; type: in vitro ADME
# Method in brief: (§2)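 Intrinsic clearance was measured in hepatic microsomes (human for line 4, rat for line 5), and predicted hepatic clearance was calculated from the microsomal CLint. Data come from a single experiment run in triplicate.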
# [2] = Hepatic microsomal intrinsic clearance, rat; type: in vitro ADME; details: for predicted hepatic clearance rCLhep: rat, from microsomal CLint
# Method in brief: as §2
# [3] = Metabolite identification in human cryopreserved hepatocytes; type: in vitro ADME; details: secondary alcohol 18 as the single major metabolite
# [4] = human hepatic microsomes, in words
# [5] = rat hepatic microsomes, in words
smiles,measurement,setting,value
Cc1nc2sc(C(=O)c3ccccc3)c(N)c2c(C)c1C [Cpd 7],human M4 % ACh Max,"hM4; HTS hit, using DMSO stock from the source plates",76%
same,hM4 ACh Max,hM4; unit not given,76.8±4.1
same,rM4 ACh Max,rM4,80.5±6.3
same,activity on human M1,human M1,inactive
same,activity on human M5,human M5,inactive
same,in vitro intrinsic clearance (CLint),[1]; [4],very high
same,predicted hepatic clearance (CLhep),[1]; [4],near hepatic blood flow rates
same,in vitro intrinsic clearance (CLint),[2]; [5],very high
same,predicted hepatic clearance (CLhep),[2]; [5],near hepatic blood flow rates
Cc1cc(C)c2c(N)c(C(=O)c3ccncc3)sc2n1 [Cpd 12f],metabolism route (Met ID),[3],"rapid, and near quantitative, reductive metabolism"
Cc1cc(C)c2c(N)c(C(=O)CCc3ccncc3)sc2n1 [Cpd 19],predicted hepatic clearance hCLhep,"[1]; human, from microsomal CLint",18 mL/min/kg
same,predicted hepatic clearance rCLhep,[2],62 mL/min/kg
COc1ccc(CCC(=O)c2sc3nnc(C)c(C)c3c2N)cc1F [Cpd 20],predicted hepatic clearance rCLhep,[2],62 mL/min/kg
